# Measured values taken from ChEMBL document CHEMBL1122654, “Phosphorus analogues of gamma-aminobutyric acid, a new class of anticonvulsants” (J Med Chem, 1984).
# Active and inactive are the calls of the source.
# Columns and labels:
# [1] = Partition coefficient (logP); format: physicochemical; conditions: octanol/water
# [2] = target: GABA B receptor (Rattus norvegicus) (UniProt Q9Z0U4+O88871); experiment: Displacement of [3H]GABA from GABA-B binding sites in brain homogenates (relative to 100 uM baclofen) at 100 uM; format: tissue-based
# Method in brief: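 Rat brain membrane binding (male Sprague-Dawley) using 10 nM [3H]GABA, with 100 µM isoguvacine present to block GABA-A sites. Test concentration 100 µM. Percent inhibition expressed relative to 100 µM baclofen. Mean of two separate experiments, each in triplicate.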
# [3] = system: Mus musculus; experiment: In vivo anticonvulsant activity against electric shock induced seizures(MES) in mice 0.5 hr after ip administration; active at 600 mg/kg; format: functional, organism-based; design: dose 600 mg/kg
# [4] = target: GABA-A receptor; anion channel (Rattus norvegicus) (UniProt O09028+P15431+P18506+P18508+P19969+P20236+P23574+P23576+P28471+P28473+P30191+P62813+P63079+P63138+Q91ZM7+Q9ES14); experiment: Displacement of [3H]-GABA from Gamma-aminobutyric acid A receptor binding sites in brain homogenates (relative to 1 mM GABA) at 100 uM; format: tissue-based
# Method in brief: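 Male Sprague-Dawley rat brain, frozen, homogenized in 50 mM Tris-citrate (pH 7.1 at 4 °C). Membranes treated with 0.05% Triton X-100 for 30 min at 37 °C and resuspended at 0.5–1.0 mg/mL protein. Incubated with 8 nM [3H]GABA for 5 min at 4 °C, stopped by centrifugation, and counted by scintillation. Test concentration 100 µM. Expressed as percent of the inhibition given by 1 mM GABA. Mean of two experiments, each in triplicate.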
# [5] = system: Mus musculus; experiment: In vivo anticonvulsant activity against electric shock induced seizures(MES) in mice 0.5 hr after ip administration; + indicates activity at 600 mg/kg.; format: functional, organism-based; design: dose 600 mg/kg
# [6] = system: Mus musculus; experiment: In vivo anticonvulsant activity against electric shock induced seizures(MES) in mice 4 hr after ip administration; + indicates activity at 600 mg/kg; format: functional, organism-based; design: dose 600 mg/kg
# [7] = system: Mus musculus; experiment: In vivo anticonvulsant activity against pentylene tetrazole seizure threshold(SMC) in mice 0.5 hr after sc administration; +++ indicates activity at 100 mg/kg; format: functional, organism-based; design: dose 100 mg/kg
# [8] = system: Mus musculus; experiment: In vivo anticonvulsant activity against pentylene tetrazole seizure threshold(SMC) in mice 4 hr after sc administration; - indicates inactive at 600 mg/kg; format: functional, organism-based; design: dose 600 mg/kg
# [9] = system: Mus musculus; experiment: In vivo neurotoxicity at 600 mg/kg, number of animals exhibiting neurotoxicity in the rotarod test / number of animals tested 4 hr; 0/2; format: toxicity, organism-based; design: dose 600 mg/kg
# [10] = system: Mus musculus; experiment: In vivo neurotoxicity at 600 mg/kg, number of animals exhibiting neurotoxicity in the rotarod test / number of animals tested at 0.5 hr; 0/4; format: toxicity, organism-based; design: dose 600 mg/kg
# [11] = system: Mus musculus; experiment: In vivo anticonvulsant activity against pentylene tetrazole seizure threshold(SMC) in mice 4 hr after sc administration; indicates inactive at 600 mg/kg; format: functional, organism-based; design: dose 600 mg/kg
# [12] = system: Mus musculus; experiment: In vivo anticonvulsant activity against pentylenetetrazole seizure threshold(SMC) in mice 0.5 hr after sc administration; indicates inactive at 600 mg/kg; format: functional, organism-based; design: dose 600 mg/kg
# [13] = system: Mus musculus; experiment: In vivo anticonvulsant activity against electric shock induced seizures(MES) in mice 0.5 hr after ip administration; indicates inactive at 600 mg/kg; format: functional, organism-based; design: dose 600 mg/kg
# [14] = system: Mus musculus; experiment: In vivo anticonvulsant activity against electric shock induced seizures(MES) in mice 4 hr after ip administration; indicates inactive at 600 mg/kg; format: functional, organism-based; design: dose 600 mg/kg
# [15] = system: Mus musculus; experiment: In vivo neurotoxicity at 600 mg/kg, number of animals exhibiting neurotoxicity in the rotarod test / number of animals tested at 4 hr; 0/2; format: toxicity, organism-based; design: dose 600 mg/kg
# [16] = system: Mus musculus; experiment: In vivo neurotoxicity at 600 mg/kg, number of animals exhibiting neurotoxicity in the rotarod test / number of animals tested at 0.5 hr; 1/4; format: toxicity, organism-based; design: dose 600 mg/kg
# [17] = system: Mus musculus; experiment: In vivo anticonvulsant activity against electric shock induced seizures(MES) in mice 0.5 hr after ip administration; active at 300 mg/kg; format: functional, organism-based; design: dose 300 mg/kg
# [18] = system: Mus musculus; experiment: In vivo anticonvulsant activity against electric shock induced seizures(MES) in mice 4 hr after ip administration; active at 300 mg/kg; format: functional, organism-based; design: dose 300 mg/kg
# [19] = system: Mus musculus; experiment: In vivo anticonvulsant activity against pentylene tetrazole seizure threshold(SMC) in mice 0.5 hr after sc administration; active at 600 mg/kg; format: functional, organism-based; design: dose 600 mg/kg
# [20] = system: Mus musculus; experiment: In vivo anticonvulsant activity against electric shock induced seizures(MES) in mice 0.5 hr after ip administration; inactive at 600 mg/kg; format: functional, organism-based; design: dose 600 mg/kg
# [21] = system: Mus musculus; experiment: In vivo anticonvulsant activity against pentylene tetrazole seizure threshold(SMC) in mice 0.5 hr after sc administration; inactive at 600 mg/kg; format: functional, organism-based; design: dose 600 mg/kg
# [22] = system: Mus musculus; experiment: In vivo anticonvulsant activity against pentylene tetrazole seizure threshold(SMC) in mice 4 hr after sc administration; inactive at 600 mg/kg; format: functional, organism-based; design: dose 600 mg/kg
# [23] = system: Mus musculus; experiment: In vivo neurotoxicity at 600 mg/kg, number of animals exhibiting neurotoxicity in the rotarod test / number of animals tested 4 hr; format: toxicity, organism-based; design: dose 600 mg/kg
# [24] = system: Mus musculus; experiment: In vivo neurotoxicity at 600 mg/kg, number of animals exhibiting neurotoxicity in the rotarod test / number of animals tested at 0.5 hr; format: toxicity, organism-based; design: dose 600 mg/kg
# [25] = system: Mus musculus; experiment: In vivo anticonvulsant activity against electric shock induced seizures(MES) in mice 4 hr after ip administration; inactive at 600 mg/kg; format: functional, organism-based; design: dose 600 mg/kg
smiles,measurement,setting,value
CCOP(=S)(OCC)Oc1ccc(SC)cc1Cl,logP,[1],4.4
Nc1cccc(P(=O)(Oc2ccccc2)Oc2ccccc2)c1,inhibition,[2],51%
CCOP(=S)(OCC)Oc1ccc([N+](=O)[O-])cc1 [PARATHION],logP,[1],2.98
CCOP(=O)(OCC)Oc1ccccc1 [PHOSPHORIC ACID DIETHYL ESTER PHENYL ESTER],logP,[1],1.64
CC1(C)COP(=S)(c2ccccc2)N1 (stereo unspecified),inhibition,[2],15%
same,Anticonvulsant activity,[3],active at 600 mg/kg
COP(=O)(OC)Oc1ccc([N+](=O)[O-])c(C)c1 [FENITROXON],logP,[1],1.69
COP(=O)(OC)c1cccc(N)c1,inhibition,[2],13%
same,inhibition,[4],13%
same,Anticonvulsant activity,[5],Active
same,Anticonvulsant activity,[6],Active
same,Anticonvulsant activity,[7],Active
same,Anticonvulsant activity,[8],inactive
same,Toxicity,[9],0
same,Toxicity,[10],0
COP(=O)(OC)Oc1ccc([N+](=O)[O-])c(Cl)c1,logP,[1],1.83
CCOP(=O)(OCC)Oc1ccc([N+](=O)[O-])cc1 [PARAOXON],logP,[1],1.64
CCOP(=S)(OCC)Oc1ccccc1,logP,[1],3.46
NCCOP(=O)(O)c1ccccc1,inhibition,[2],16%
same,inhibition,[4],15%
same,Anticonvulsant activity,[11],inactive
same,Anticonvulsant activity,[12],inactive
same,Anticonvulsant activity,[13],inactive
same,Anticonvulsant activity,[14],inactive
same,Toxicity,[10],0
same,Toxicity,[15],0
COP(=S)(OC)Oc1ccc([N+](=O)[O-])cc1Cl [DICAPTHON],logP,[1],3.44
CCOP(=O)(CCCN)OCC,Toxicity,[9],0
same,Toxicity,[16],1
COP(=S)(OC)Oc1ccc([N+](=O)[O-])c(C(C)C)c1,logP,[1],4.05
CCOP(=O)(OCC)Oc1ccccc1NC(C)=O,Anticonvulsant activity,[17],active at 300 mg/kg
same,Anticonvulsant activity,[18],active at 300 mg/kg
same,Anticonvulsant activity,[19],active at 300 mg/kg
COP(=O)(OC)Oc1cc(C)c([N+](=O)[O-])c(C)c1,logP,[1],2.57
COP(=S)(OC)Oc1ccc([N+](=O)[O-])c(Cl)c1 [CHLORTHION],logP,[1],3.45
CCc1cc(OP(=O)(OC)OC)ccc1[N+](=O)[O-],logP,[1],2.19
COP(=O)(OC)Oc1ccc([N+](=O)[O-])cc1 [DIMETHYL 4-NITROPHENYL PHOSPHATE],logP,[1],1.27
COP(=O)(OC)Oc1ccc([N+](=O)[O-])c(C(C)C)c1,logP,[1],2.57
NCCCP(=O)(O)O,inhibition,[2],91%
same,inhibition,[4],12%
same,Anticonvulsant activity,[20],inactive
same,Anticonvulsant activity,[21],inactive
same,Anticonvulsant activity,[22],inactive
same,Toxicity,[23],Not Active
same,Toxicity,[24],Not Active
same,Anticonvulsant activity,[25],inactive
